According to ChEMBL document CHEMBL1124483 (J Med Chem, 1989):

Experiment: Lethal dose of the compound, when administered intraperitoneally in mice
Type: toxicity, organism-based
Conditions: mouse, in vivo, ip
In short: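 Male Swiss Webster mice (15–20 g), five per dose level, at least four dose levels, given ip injection (0.10 mL/10 g) in normal saline or saline/phosphate-buffered saline, with EtOH up to 2.5% final for some; solvent-only control group.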

SMILES | LD50
OC1CCCCC1N1CCC(Cc2ccccc2)CC1 (stereo not given) | > 180 µmol/kg
OC1CCCCC1N1CCC(c2ccccc2)CC1 (racemic) | 16 µmol/kg
OC1CCCCC1N1CC=C(c2ccc(Cl)cc2)CC1 (stereo not given) | > 340 µmol/kg
CC(=O)Nc1cccc2c1CC(N1CCC(c3ccccc3)CC1)C(O)C2 (stereo not given) | 1.7 µmol/kg
CC(C)(C)[C@H]1CC[C@@H](O)[C@H](N2CCC(c3ccccc3)CC2)C1 | 5.7 µmol/kg
C[N+]1(C2CCCCC2O)CCC(c2ccccc2)CC1 (stereo not given) | > 180 µmol/kg
CC1(O)CCCC[C@H]1N1CCC(c2ccccc2)CC1 (stereo not given in full) | > 180 µmol/kg
OC1CCCC1N1CCC(c2ccccc2)CC1 (stereo not given) | > 200 µmol/kg
OC1Cc2ccccc2CC1N1CCC(c2ccccc2)CC1 (stereo not given) | 1.2 µmol/kg
COc1ccccc1N1CCN(C2CC3CCCCC3CC2O)CC1 (racemic; 68) | 12 µmol/kg
O[C@H]1CCCC[C@@H]1N1CCC(c2ccccc2)CC1 | > 190 µmol/kg
O[C@@H]1CCCC[C@H]1N1CCC(c2ccccc2)CC1 [VESAMICOL] | 12 µmol/kg
OC1CC2CCCCC2CC1N1CCC(c2ccccc2)CC1 (racemic) | 2 µmol/kg
CO[C@H]1CCC[C@@H](N2CCC(c3ccccc3)CC2)[C@@H]1O | 240 µmol/kg
CCC(O)CN1CCC(c2ccccc2)CC1 (stereo not given) | 300 µmol/kg
